Assay outcomes from PubChem.
In the library only some 2.7% were active in any assay of this set; here they are far more common.
PAFAH1B3 inh = PAFAH1B3 enzyme inhibitors, primary screen, biochemical, fluorescence polarization, human | inhibition, % at 3.39 µM | recombinant PAFAH1B3, FP-rhodamine probe | hit rate 0.28% among 340,000 | AID 492972, 2010;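 active = inhibition above the screen-wide average of all tested compounds plus 3 SD, cut at about 25% in these data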
Target sequence (Q15102 whole entry, looked up): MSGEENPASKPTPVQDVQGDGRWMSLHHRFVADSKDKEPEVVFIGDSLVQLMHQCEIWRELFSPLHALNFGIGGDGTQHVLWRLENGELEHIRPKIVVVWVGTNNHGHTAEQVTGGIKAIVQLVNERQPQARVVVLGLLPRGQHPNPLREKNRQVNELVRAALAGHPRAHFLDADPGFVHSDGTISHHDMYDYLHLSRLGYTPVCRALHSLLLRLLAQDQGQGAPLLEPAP
pPAFAH inh = pPAFAH enzyme inhibitors, primary screen, biochemical, fluorescence polarization, human; Platelet-activating factor acetylhydrolase (Homo sapiens), Q13093; recombinant pPAFAH, FP-rhodamine probe fluorescence polarization; inhibition, % at 3.39 µM; hit rate 1.5% among 330,000; AID 463082, 2010;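 active = inhibition above the mean inhibition across the screen plus 3 SD, cut at about 25% in these data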;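 also: inhibitors block binding of the rhodamine activity-based probe so polarization drops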
RBBP9 inh = human RBBP9 inhibitors, primary screen, biochemical, fluorescence polarization, FP-Rh probe, HTS; hit rate 0.2% among 220,000; inhibition, % at 7.94 µM; recombinant RBBP9; Serine hydrolase RBBP9 (Homo sapiens), O75884;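 active = inhibition above the campaign mean of all tested compounds plus 3 SD, cut at about 14% in these data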
Target sequence (O75884 whole entry, looked up): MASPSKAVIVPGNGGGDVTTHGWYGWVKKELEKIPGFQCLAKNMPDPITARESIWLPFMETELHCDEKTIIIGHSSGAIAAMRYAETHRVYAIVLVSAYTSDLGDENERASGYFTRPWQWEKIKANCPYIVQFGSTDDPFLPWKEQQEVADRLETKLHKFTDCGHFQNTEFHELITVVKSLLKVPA
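Measured by – fluorescence polarization · Test system – RBBP9 protein · Input – 2.5 µM RBBP9 dispensing solution, before mixing · Measure – percent inhibition from mP, scaled between DMSO and no-protein wells · Benchmarks – DMSO-treated enzyme wells and wells lacking RBBP9 · Times – preincubation 30 min plus labeling 45 min at 25 °C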
PAFAH1B2 FP inh = PAFAH1B2 enzyme inhibitors, primary screen, biochemical, fluorescence polarization, human; Platelet-activating factor acetylhydrolase IB subunit alpha2 (Homo sapiens), P68402; hit rate 1.2% among 340,000; recombinant PAFAH1B2, FP-rhodamine activity probe; inhibition, % at 3.39 µM;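 active = inhibition above the mean of all tested compounds plus 3 SD, cut at about 24% in these data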
Target sequence (P68402 whole entry, looked up): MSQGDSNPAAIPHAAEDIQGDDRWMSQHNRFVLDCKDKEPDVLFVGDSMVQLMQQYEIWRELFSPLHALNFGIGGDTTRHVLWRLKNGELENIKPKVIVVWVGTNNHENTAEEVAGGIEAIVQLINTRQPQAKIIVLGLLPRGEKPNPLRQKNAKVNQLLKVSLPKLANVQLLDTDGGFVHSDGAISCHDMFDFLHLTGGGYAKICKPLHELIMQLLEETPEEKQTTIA
PAFAH2 inh = PAFAH2 enzyme inhibitors, primary screen, biochemical, fluorescence polarization, human; Platelet-activating factor acetylhydrolase 2, cytoplasmic (Homo sapiens), Q99487; inhibition, % at 3.39 µM; hit rate 0.99% among 340,000; recombinant PAFAH2, FP-rhodamine activity probe;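 active = inhibition above the mean over all tested compounds plus 3 SD, cut at about 30% in these data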;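 also: inhibitors block probe labeling of enzyme so polarization drops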
PAFAH2 FP conf = PAFAH2 enzyme inhibitors, confirmation, biochemical, fluorescence polarization, human; shares compounds with PAFAH2 inh; inhibition, % at 3.39 µM; AID 493030, 2011; recombinant PAFAH2, FP-rhodamine activity probe; hit rate 65% among 2,300;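 active = mean inhibition over three repeats above a set limit taken from the earlier primary screen, cut at about 30% in these data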;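 also: inhibitor blocks binding of rhodamine activity probe so polarization falls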
Numbers stand for hits; 0 = inactive; - = no result given.

SMILES | PAFAH1B3 inh | pPAFAH inh | RBBP9 inh | PAFAH1B2 FP inh | PAFAH2 inh | PAFAH2 FP conf
O=C(Nc1ccc(Oc2ccc(NC(=O)Nc3ccccc3Cl)cc2)cc1)Nc1ccccc1Cl | 0 | 0 | 0 | 0 | 55 | 0
O=C1C(=O)c2ccccc2C([O-])=C1[n+]1ccccc1 | 0 | 0 | 0 | 0 | 0 | -
Cc1ccc(C(=O)NCc2ccco2)cc1S(=O)(=O)N1CCOCC1 | 0 | 0 | 0 | 0 | 0 | -
CN(C)S(=O)(=O)n1cnc([C@@H]2[C@H]3C(=O)OC[C@@H]3C[C@@]23N=CN(Cc2ccccc2)C3=O)c1 | 0 | 0 | - | 0 | 40 | 34
O=C(O)c1cccc2c1Cc1cc(Cl)ccc1-2 | 0 | - | - | 0 | 0 | -
Cc1cc(C(=O)OCC(=O)Nc2ccc(F)cc2)c(C)o1 | 0 | 0 | 0 | 0 | 79 | 78
COC(=O)c1ccc(NS(=O)(=O)c2ccc3[nH]c(=O)oc3c2)cc1 | 0 | 0 | - | 0 | 0 | -
O=C(COC(=O)c1ccc(F)cc1F)NCCC1=CCCCC1 | 0 | 0 | - | 0 | 47 | 31
CCCCNC(=O)c1ccccc1SCC(=O)NC1CCCCCCC1 | 0 | 0 | - | 0 | 36.4 | 0
COc1ccc(OC)c(S(=O)(=O)N2CCCC(C(=O)NC3CC3)C2)c1 (stereo not given) | 0 | - | - | 0 | 0 | -
CCc1nnc(NS(=O)(=O)c2ccc(Nc3ccc([N+](=O)[O-])c4nonc34)cc2)s1 | 0 | 0 | 0 | 0 | 0 | -
CN(C)S(=O)(=O)N1CCN(Cc2ccccc2)CC1 | 0 | 0 | 0 | 0 | 0 | -
Cc1cc(C(=O)N2CCN(Cc3ccccc3)CC2)ccc1[N+](=O)[O-] | 0 | 0 | - | 0 | 119.2 | 0
Cc1ccc(F)cc1NC(=O)/C=C/c1ccc(S(=O)(=O)N2CCOCC2)cc1 | 0 | 0 | - | 0 | 0 | -
O=C(COC(=O)c1ccccc1)Nc1ccc(Cl)cn1 | 0 | 0 | 0 | 0 | 45.8 | 49.2
O=C(COC(=O)/C=C/c1ccco1)Nc1cc(S(=O)(=O)N2CCOCC2)ccc1Cl | 0 | 0 | - | 0 | 41.8 | 37.0
O=C(Cc1cccs1)Nc1ccc(S(=O)(=O)Nc2ncccn2)cc1 | 0 | 0 | 0 | 0 | 0 | -
Cc1cc(C(=O)OCC(=O)NC(C)c2ccccc2)c(C)o1 (stereo not given) | 0 | 0 | 0 | 0 | 31.6 | 0
COC(=O)[C@]1(C)N[C@H](CN(C)C(=O)Nc2ccc(OC)cc2)[C@@H]2C(=O)N(C)C(=O)[C@@H]21 | 0 | 0 | - | 0 | 0 | -
CCOc1ccc(N(CC(=O)Nc2c(C)cccc2C)S(=O)(=O)c2c(C)[nH]c(=O)[nH]c2=O)cc1 | 0 | 0 | 0 | 0 | 0 | -
CSc1ccc(N2C(=O)NC3(CCCCC3)C2=O)cc1 | 0 | 0 | 0 | 0 | 0 | -
CSc1nc(N)nc2c1ncn2CC(=O)N[C@H](CO)Cc1c[nH]c2ccccc12 | 0 | 0 | - | 0 | 38 | 0
O=C(COC(=O)c1ccc(F)cc1)NCCc1ccc(F)cc1 | 0 | 0 | 0 | 0 | 36 | 0
COc1ccc(/C=C/C(=O)OCC(=O)NC2CCCC2)cc1 | 0 | 0 | - | 0 | 83 | 86
CC(Sc1cccc(C(F)(F)F)c1)C(=O)NC(N)=O (stereo not given) | 0 | 0 | - | 0 | 0 | -
SMILES | PAFAH1B3 inh | pPAFAH inh | RBBP9 inh | PAFAH1B2 FP inh | PAFAH2 inh | PAFAH2 FP conf
COc1ccc(-c2ccnc3c(C(=O)O)cnn23)cc1 | 0 | 0 | 0 | 0 | 0 | -
CC(=O)OCC1=C(C(=O)O)N2C(=O)C(NC(=O)COc3ccc(F)cc3)C2SC1 (stereo not given) | 0 | - | - | 0 | 0 | -
O=c1c2oc3ccccc3c2[nH]c(=S)n1-c1ccc(F)cc1 | 0 | 0 | 0 | 0 | 0 | -
CCCCCCCCCCCC1=C(O)C(=O)C=C(O)C1=O | 0 | 0 | - | 0 | 52.8 | 39.9
O=S(=O)(NCc1c(Cl)cccc1Oc1ccccc1)c1ccccc1 | 0 | 0 | 0 | 0 | 0 | -
COCCNC(=O)CSc1ccc(Cl)cc1 | 0 | 0 | 0 | 0 | 0 | -
CC(=O)Oc1ccc2nc(-c3ccc(Br)o3)oc(=O)c2c1 | 0 | 0 | - | 0 | 46 | 45
O=C(COC(=O)c1n[nH]c2ccccc12)Nc1ccccc1 | 0 | 0 | 0 | 0 | 76.2 | 66.7
CC1CCCC(NC(=O)COC(=O)/C=C/c2ccc([N+](=O)[O-])cc2)C1C (stereo not given) | 0 | 0 | - | 0 | 62 | 0
O=C(O/N=C1\CCS(=O)(=O)c2sccc21)C1CC1 | 0 | 0 | 0 | 0 | 81 | 84
Cc1ccc(C(=O)OCc2nnc(-c3ccccc3)o2)cc1S(=O)(=O)N1CCOCC1 | 0 | 0 | - | 0 | 61.1 | 47.0
O=C(COC(=O)c1ccco1)NCc1ccccc1Cl | 0 | 0 | 0 | 0 | 58.2 | 37.7
O=C(COC(=O)/C=C/c1ccc(OC(F)F)cc1)NCc1cccs1 | 0 | 0 | 0 | 0 | 46 | 41
O=C(COC(=O)c1cccs1)NCCc1ccc(F)cc1 | 0 | - | - | 0 | 55 | 49
CC(C)Oc1ccc(C(=O)OCC(=O)NC(=O)NC2CCCC2)cc1 | 0 | 0 | - | 0 | 41 | 34
O=C(c1ccccc1Oc1ccc(C(F)(F)F)cc1[N+](=O)[O-])N1CCOCC1 | 0 | 0 | 0 | 0 | 0 | -
CCN(CC)c1ccc(S(=O)(=O)N2CCOCC2)cc1NC(=O)COC(=O)/C=C/c1ccco1 | 0 | - | - | 0 | 54.8 | 42.4
CCC(C)NC(=O)c1ccc(C)c(NC(=O)C2=C(C)OCCS2)c1 (stereo not given) | 0 | 0 | - | 0 | 0 | -
COc1ccc(/C=C2/SC(c3ccc(C)cc3)=NC2=O)cc1OC | 0 | 0 | 0 | 0 | 38 | 0
COc1ccc(/C=C/C(=O)OCC(=O)NCCNC(=O)COC(=O)/C=C/c2ccc(OC)cc2)cc1 | 0 | 0 | - | 0 | 0 | -
O=C(/C=C/c1ccc(F)cc1)NCCc1ccc2c(c1)OCCO2 | 0 | 0 | 0 | 0 | 0 | -
Cc1ccc(C(=O)OCC(=O)NCCC2=CCCCC2)s1 | 0 | 0 | 0 | 0 | 61 | 60
CC(=O)Nc1ccc(-c2csc(NC(=O)Cc3cccc(F)c3)n2)cc1 | 0 | 0 | - | 0 | 0 | -
O=S(=O)(Nc1ccccc1)c1ccc(F)cc1 | 0 | 0 | 0 | 0 | 0 | -
Cc1cc(C(=O)OCC(=O)Nc2ccccc2)c(C)o1 | 0 | 0 | 0 | 0 | 78 | 74
NC(=O)C1CCN(C(=O)C2c3ccccc3C(=O)N3CCc4ccccc4C23)CC1 (stereo not given) | 0 | 0 | 0 | 0 | 0 | -
